These results are taken from ChEMBL document CHEMBL1125496, “New potent mitomycin derivatives: synthesis and antitumor activity of 7,7-(ethylenedioxy)mitomycins” (J Med Chem, 1992).

In assay [1] the test system is HeLa. In words: In vitro anticellular activity against HeLa cells. It is filed as functional, cell-based, Homo sapiens. In a few lines: (§1)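 HeLa S3 cells seeded on day 0, then exposed to drug for 1 h on day 1. Anticellular activity determined by a previously described method and reported as 1 h IC50 in μM.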
In assay [2] the test system is Mus musculus. Briefly: In vivo antitumor activity against P388 leukemia cells (ip)in mice and maximal increase in life span calculated as (T/C-1)*100 at the optimal dose of 2.5 mg/kg (%ILS max of mitomycin C at the optimal dose of 4.0 mg/kg). The format is functional.
Assay [3] has as its system Mus musculus. In words: In vivo antitumor activity against P388 leukemia cells (ip)in mice and maximal increase in life span calculated as (T/C-1)*100 at the optimal dose of 5 mg/kg (%ILS max of mitomycin C at the optimal dose of 4.0 mg/kg). It is filed as functional.
The subject of assay [4] is Mus musculus. In words: In vivo antitumor activity against P388 leukemia cells (ip)in mice and maximal increase in life span calculated as (T/C-1)*100 at the optimal dose of 13 mg/kg (%ILS max of mitomycin C at the optimal dose of 6.0 mg/kg). It is filed as functional.
Assay [5] has as its system Mus musculus. Briefly: In vivo antitumor activity against P388 leukemia cells (ip)in mice and maximal increase in life span calculated as (T/C-1)*100 at the optimal dose of 3 mg/kg (%ILS max of mitomycin C at the optimal dose of 6.0 mg/kg). It is filed as functional.
The subject of assay [6] is Mus musculus. Briefly: In vivo antitumor activity against P388 leukemia cells (ip)in mice and maximal increase in life span calculated as (T/C-1)*100 at the optimal dose of 5 mg/kg (%ILS max of mitomycin C at the optimal dose of 6.0 mg/kg). The format is functional.
The test system of assay [7] is Mus musculus. Briefly: In vivo antitumor activity against P388 leukemia cells (ip)in mice and maximal increase in life span calculated as (T/C-1)*100 at the optimal dose of 3.1 mg/kg (%ILS max of mitomycin C at the optimal dose of 4.0 mg/kg). It is filed as functional.
Assay [8] relates to Mus musculus. Briefly: In vivo antitumor activity against P388 leukemia cells (ip)in mice and maximal increase in life span calculated as (T/C-1)*100 at the optimal dose of 13 mg/kg (%ILS max of mitomycin C at the optimal dose of 4.0 mg/kg). The format is functional.
Assay [9] has as its system HeLa. Briefly: The compound was tested in vitro for its anticellular activity against HeLa cells. It is filed as functional, cell-based. Conditions: Homo sapiens. Summed up:
as §1

Assay [10] deals with Mus musculus. In words: In vivo antitumor activity against P388 leukemia cells (ip)in mice and maximal increase in life span calculated as (T/C-1)*100 at the optimal dose of 0.75 mg/kg (%ILS max of mitomycin C at the optimal dose of 6.0 mg/kg). The format is functional.
The subject of assay [11] is Mus musculus. Briefly: In vivo antitumor activity against P388 leukemia cells (ip)in mice and maximal increase in life span calculated as (T/C-1)*100 at the optimal dose of 0.39 mg/kg (%ILS max of mitomycin C at the optimal dose of 4.0 mg/kg). The format is functional.
For assay [12], the system named is Mus musculus. In words: TIn vivo antitumor activity against P388 leukemia cells (ip)in mice and maximal increase in life span calculated as (T/C-1)*100 at the optimal dose of 5 mg/kg (%ILS max of mitomycin C at the optimal dose of 4.0 mg/kg). It is filed as functional.
The test system of assay [13] is Mus musculus. In words: In vivo antitumor activity against P388 leukemia cells (ip)in mice and maximal increase in life span calculated as (T/C-1)*100 at the optimal dose of 0.50 mg/kg (%ILS max of mitomycin C at the optimal dose of 6.0 mg/kg). The format is functional.
The subject of assay [14] is Mus musculus. In words: In vivo antitumor activity against P388 leukemia cells (ip)in mice and maximal increase in life span calculated as (T/C-1)*100 at the optimal dose of 2.5 mg/kg (%ILS max of mitomycin C at the optimal dose of 6.0 mg/kg). The format is functional.
Assay [15] concerns Mus musculus. In words: In vivo antitumor activity against P388 leukemia cells (ip)in mice and maximal increase in life span calculated as (T/C-1)*100 at the optimal dose of 4.0-6.0 mg/kg. The format is functional.

For orientation: IC50 means the point on the concentration scale where inhibition reaches its midpoint. A high value points to lower potency. Take `CO[C@@]12[C@H](COC(N)=O)C3=C(C(=O)C(C)C4(OCCO4)C3=O)N1C[C@H]1[C@@H]2N1C` (stereo partly specified): in assay [1] (Homo sapiens, HeLa), the half-maximal inhibitory concentration (IC50) amounted to 600 nM. In [2], the ILS max was 53%. `CC1C(=O)C2=C(C(=O)C13OCCO3)[C@H](COC(N)=O)[C@@]1(O)[C@@H]3[C@H](CN21)N3C` (stereo partly specified): the ILS max in [3] is on record as 73%. Moreover, the midpoint of inhibition in assay [1] (Homo sapiens, HeLa), the IC50, lay at 4400 nM.

As for `CC(=O)OC1=C(C)C2(OCCO2)C(=O)C2=C1N1C[C@H]3[C@H](N3C)[C@]1(O)[C@H]2COC(N)=O` (stereo partly specified), in assay [1] (Homo sapiens, HeLa), it took 4400 nM to reach half-maximal inhibition (IC50). Moreover, the ILS max in assay [4] is given as 71%. With `CO[C@@]12[C@H](COC(N)=O)C3=C(C(OC(=O)c4ccccc4)=C(C)C4(OCCO4)C3=O)N1C[C@@H]1N[C@@H]12`, the ILS max in assay [5] is given as 71%. The compound also returned a half-maximal inhibitory concentration (IC50) in assay [1] (Homo sapiens, HeLa) of 540 nM. Regarding `CO[C@@]12[C@H](COC(N)=O)C3=C(C(OC(=O)CCC(C)=O)=C(C)C4(OCCO4)C3=O)N1C[C@@H]1N[C@@H]12`, the ILS max in assay [6] is recorded as 80%. In assay [1] (Homo sapiens, HeLa), this compound returned an IC50 of 590 nM.

Regarding `COC1=C(C)C2(OCCO2)C(=O)C2=C1N1C[C@@H]3N[C@@H]3[C@]1(OC)[C@@H]2COC(N)=O`, in assay [7], the ILS max is 41%. The same compound showed an IC50 in assay [1] (Homo sapiens, HeLa) of 20000 nM.

Regarding `CCCCCCCC(=O)OC1=C(C)C2(OCCO2)C(=O)C2=C1N1C[C@@H]3N[C@@H]3[C@]1(OC)[C@@H]2COC(N)=O`, inhibition in assay [1] (Homo sapiens, HeLa) was half-maximal at 360 nM (IC50). Take `CN1[C@H]2[C@@H]1CN1C3=C(C(=O)C4(OCCO4)C(C)(Cl)C3=O)[C@H](COC(N)=O)[C@@]21O` (stereo partly specified): the ILS max in assay [8] is recorded as 59%. This compound also gave a half-inhibitory concentration (IC50) in assay [1] (Homo sapiens, HeLa) of 50000 nM. In assay [9], `CO[C@@]12[C@H](COC(N)=O)C3=C(C(OC(=O)C(C)(C)C)=C(C)C4(OCCO4)C3=O)N1C[C@@H]1N[C@@H]12` came in with an IC50 of 8100 nM. With `CCCCCCCCCCCC(=O)OC1=C(C)C2(OCCO2)C(=O)C2=C1N1C[C@@H]3N[C@@H]3[C@]1(OC)[C@@H]2COC(N)=O`, the ILS max in [10] is 67%. In [1] (Homo sapiens, HeLa), 94 nM corresponded to half-maximal inhibition (IC50).

With `CO[C@@]12[C@H](COC(N)=O)C3=C(C(=O)C(C)C4(OCCO4)C3=O)N1C[C@@H]1N[C@@H]12` (stereo partly specified), the ILS max in assay [11] is recorded as 69%. In addition, it took 41 nM to reach half-maximal inhibition in assay [1] (Homo sapiens, HeLa) (IC50). `CO[C@]12[C@@H]3[C@H](CN1C1=C(C(=O)C4(OCCO4)C(C)C1=O)[C@@H]2COC(N)=O)N3C` (stereo partly specified): the ILS max in assay [12] was 80%. Also, the IC50 in [1] (Homo sapiens, HeLa) worked out at 3100 nM. Regarding `CO[C@@]12[C@H](COC(N)=O)C3=C(C(OC(C)=O)=C(C)C4(OCCO4)C3=O)N1C[C@@H]1N[C@@H]12`, the ILS max in assay [13] is on record as 63%. This compound also had an IC50 in [1] (Homo sapiens, HeLa) of 4400 nM. `CCOC(=O)OC1=C(C)C2(OCCO2)C(=O)C2=C1N1C[C@@H]3N[C@@H]3[C@]1(OC)[C@@H]2COC(N)=O`: half-maximal inhibition in [9] (IC50) required 870 nM.

With `CO[C@@]12[C@H](COC(N)=O)C3=C(C(=O)C(C)(Cl)C4(OCCO4)C3=O)N1C[C@@H]1N[C@@H]12` (stereo in doubt; 13b), the IC50 in [1] (hela) came out at 3200 nM. The ILS max in assay [14] is 60%.

`CO[C@@]12[C@H](COC(N)=O)C3=C(C(=O)C(C)(Cl)C4(OCCO4)C3=O)N1C[C@@H]1N[C@@H]12` (stereo in doubt; 13c) gave an IC50 in [1] (hela) of 590 nM. Further, in assay [14], the ILS max is 73%. Regarding `CO[C@@]12[C@H](COC(N)=O)C3=C(C(=O)C(C)=C(N)C3=O)N1C[C@@H]1N[C@@H]12` [MITOMYCIN], in assay [15], the ILS max is 52%. In assay [1] (Homo sapiens, HeLa), it took 810 nM to reach half-maximal inhibition (IC50).
